Experimental data taken from ChEMBL document CHEMBL1125793 (J Med Chem, 1991).

Assays:
[1] = target: T1, Angiotensin II receptor (Rattus norvegicus, UniProt P29089+P25095+P35351); experiment: Binding affinity against Angiotensin II receptor, from rat adrenal gland; type: tissue-based
T1 sequence (P29089 whole entry): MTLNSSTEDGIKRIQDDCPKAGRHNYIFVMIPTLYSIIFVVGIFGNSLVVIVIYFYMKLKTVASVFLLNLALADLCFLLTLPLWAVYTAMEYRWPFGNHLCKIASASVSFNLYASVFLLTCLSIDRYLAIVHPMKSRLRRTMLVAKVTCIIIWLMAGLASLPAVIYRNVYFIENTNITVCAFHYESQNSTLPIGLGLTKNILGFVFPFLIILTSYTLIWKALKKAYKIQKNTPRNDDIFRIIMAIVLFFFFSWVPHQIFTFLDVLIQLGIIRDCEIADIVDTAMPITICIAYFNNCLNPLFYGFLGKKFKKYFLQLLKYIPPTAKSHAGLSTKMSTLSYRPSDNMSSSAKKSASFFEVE
T1 sequence (P25095 whole entry): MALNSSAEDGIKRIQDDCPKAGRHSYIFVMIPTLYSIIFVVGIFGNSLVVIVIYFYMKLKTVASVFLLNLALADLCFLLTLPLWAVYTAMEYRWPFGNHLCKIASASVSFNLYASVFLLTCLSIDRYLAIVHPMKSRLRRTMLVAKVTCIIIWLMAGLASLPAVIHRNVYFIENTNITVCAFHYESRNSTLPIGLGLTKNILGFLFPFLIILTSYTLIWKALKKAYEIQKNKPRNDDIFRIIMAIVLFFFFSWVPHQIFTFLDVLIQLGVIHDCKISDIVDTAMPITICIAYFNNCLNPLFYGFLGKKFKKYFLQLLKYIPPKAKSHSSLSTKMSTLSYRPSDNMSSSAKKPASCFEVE
T1 sequence (P35351 whole entry): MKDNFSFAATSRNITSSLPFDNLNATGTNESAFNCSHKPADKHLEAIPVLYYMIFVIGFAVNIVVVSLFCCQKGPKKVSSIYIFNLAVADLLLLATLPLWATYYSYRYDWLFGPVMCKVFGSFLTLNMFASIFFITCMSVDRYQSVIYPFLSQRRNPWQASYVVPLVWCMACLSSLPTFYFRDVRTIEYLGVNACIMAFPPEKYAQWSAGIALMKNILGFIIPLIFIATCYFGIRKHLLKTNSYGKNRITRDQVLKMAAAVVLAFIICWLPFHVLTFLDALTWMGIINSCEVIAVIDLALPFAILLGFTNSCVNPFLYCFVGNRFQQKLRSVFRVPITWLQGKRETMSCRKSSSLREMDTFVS

[2] = target: T1, Angiotensin II receptor; experiment: Binding affinity for rat brain Angiotensin II receptor
[3] = target: T2, Angiotensin II receptor (Rattus norvegicus) (UniProt P29089+P25095+P35351); experiment: Inhibitory activity against Angiotensin II receptor, from rat adrenal gland at a concentration of 10 uM; type: tissue-based
Method in brief: (§1)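 Displacement of 125I-Ang II ([…]) from rat adrenal membrane fraction, with test agent at a single 10 μM. Buffer was Tris-HCl, NaCl, 5 mM DTT and BSA; incubation 30 min at 22–25 °C in duplicate.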

[4] = target: T2, Angiotensin II receptor (Rattus norvegicus); experiment: Inhibitory activity against angiotensin II receptor at a concentration of 10 uM in rat; method in brief: as §1

An IC50 [1] of 8000 nM and an IC50 [2] of 19000 nM were found for `O=C(O)C1Cc2c(ncn2Cc2ccccc2)CN1C(=O)C1c2ccccc2-c2ccccc21` (configuration not stated) in this work.

An IC50 [1] of 150 nM and an IC50 [2] of 1600 nM were found for `Cc1cccc(Cn2cnc3c2C[C@@H](C(=O)O)N(C(=O)C(c2ccccc2)c2ccccc2)C3)c1` in this work.

An IC50 [1] of 34 nM and an IC50 [2] of 210 nM were found for `Cc1cc(Cn2cnc3c2C[C@@H](C(=O)O)N(C(=O)C(c2ccccc2)c2ccccc2)C3)ccc1N(C)C` in this work.

An IC50 [1] of 440 nM and an IC50 [2] of 3800 nM were found for `O=C(O)C1Cc2c(ncn2Cc2ccccc2)CN1C(=O)C(c1ccccc1)c1ccccc1` (stereo in doubt; 18a) in this work.

An inhibition [3] of 24% was found for `O=C(O)C1Cc2ncn(Cc3ccccc3)c2CN1C(=O)Nc1ccccc1` (configuration not stated) in this work.

An IC50 [1] of 370 nM and an IC50 [2] of 130 nM were found for `COc1ccc(Cn2cnc3c2CC(CO)N(C(=O)C(c2ccccc2)c2ccccc2)C3)cc1C` (configuration not stated) in this work.

An inhibition [3] of 14% was found for `NC(=O)C1Cc2c(ncn2Cc2ccccc2)CN1C(=O)Nc1ccccc1` (configuration not stated) in this work.

An IC50 [1] of 190 nM and an IC50 [2] of 800 nM were found for `O=C(O)[C@@H]1Cc2c(ncn2Cc2ccc(C(F)(F)F)cc2)CN1C(=O)C(c1ccccc1)c1ccccc1` in this work.

An inhibition [3] of 12% was found for `O=C(O)C1Cc2c(ncn2Cc2ccccc2)CN1C(=O)c1ccccc1` (configuration not stated) in this work.

An IC50 [1] of 130 nM and an IC50 [2] of 170 nM were found for `O=C(O)[C@@H]1Cc2c(ncn2CCC23CC4CC(CC(C4)C2)C3)CN1C(=O)C(c1ccccc1)c1ccccc1` in this work.

An IC50 [1] of 700 nM and an IC50 [2] of 400 nM were found for `O=C(O)[C@@H]1Cc2c(ncn2CCCc2ccccc2)CN1C(=O)C(c1ccccc1)c1ccccc1` in this work.

An IC50 [1] of 6800 nM and an IC50 [2] of 8200 nM were found for `O=C(O)C1Cc2c(ncn2Cc2ccccc2)CN1C(=O)C(c1ccc(Cl)cc1)c1ccc(Cl)cc1` (configuration not stated) in this work.

An inhibition [4] of 27% was found for `COc1ccc(Cn2cnc3c2C[C@@H](C(=O)O)N(C(=O)C2c4ccccc4-c4ccccc42)C3)cc1C` in this work.

An IC50 [1] of 4600 nM was found for `O=C(O)C1Cc2c(ncn2Cc2ccccc2)CN1C(=O)Oc1ccccc1` (configuration not stated) in this work.

An IC50 [1] of 70 nM was found for `COc1ccc(Cn2cnc3c2C[C@@H](C(=O)O)N(C(=O)C(c2ccccc2)c2ccccc2)C3)cc1C` in this work.

An inhibition [3] of 4% was found for `CC(=O)N1Cc2ncn(Cc3ccccc3)c2CC1C(=O)O` (configuration not stated) in this work.

An IC50 [1] of 120 nM was found for `COc1cccc(Cn2cnc3c2C[C@@H](C(=O)O)N(C(=O)C(c2ccccc2)c2ccccc2)C3)c1` in this work.

An IC50 [1] of 5100 nM was found for `COC(=O)C1Cc2c(ncn2Cc2ccc([N+](=O)[O-])c(C)c2)CN1C(=O)C(c1ccccc1)c1ccccc1` (configuration not stated) in this work.

An IC50 [1] of 560 nM was found for `COc1ccc(Cn2cnc3c2C[C@@H](C(=O)O)N(C(=O)C(C)c2ccccc2)C3)cc1C` (some centres not stated) in this work.

An IC50 [1] of 530 nM was found for `COc1ccc(Cn2cnc3c2C[C@@H](C(=O)O)N(C(=O)Cc2ccccc2)C3)cc1C` in this work.

An IC50 [1] of 140 nM was found for `COc1ccc(Cn2cnc3c2C[C@@H](C(=O)O)N(C(=O)N(C)c2ccccc2)C3)cc1C` in this work.

An IC50 [1] of 2500 nM was found for `O=C(O)C1Cc2c(ncn2Cc2ccccc2)CN1C(=O)/C=C/c1ccccc1` (configuration not stated) in this work.

An IC50 [1] of 4200 nM was found for `COc1ccc(Cn2cnc3c2C[C@@H](C(=O)O)N(C(=O)CC(c2ccccc2)c2ccccc2)C3)cc1C` in this work.

An IC50 [1] of 240 nM was found for `O=C(O)[C@@H]1Cc2c(ncn2CCc2ccccc2)CN1C(=O)C(c1ccccc1)c1ccccc1` in this work.

An IC50 [1] of 740 nM was found for `O=C(O)C1Cc2c(ncn2Cc2ccccc2)CN1C(=O)Cc1ccccc1` (stereo in doubt; 14a) in this work.

An IC50 [1] of 4200 nM was found for `Cc1ccc(S(=O)(=O)N2Cc3ncn(Cc4ccccc4)c3CC2C(=O)O)cc1` (configuration not stated) in this work.

An IC50 [1] of 450 nM was found for `O=C(O)[C@@H]1Cc2c(ncn2Cc2ccc(F)cc2)CN1C(=O)C(c1ccccc1)c1ccccc1` in this work.

An IC50 [1] of 4100 nM was found for `CN(Cc1ccccc1)C(=O)N1Cc2ncn(Cc3ccccc3)c2CC1C(=O)O` (configuration not stated) in this work.

An IC50 [1] of 240 nM was found for `O=C(O)[C@@H]1Cc2c(ncn2CCC2CCCCC2)CN1C(=O)C(c1ccccc1)c1ccccc1` in this work.

An IC50 [1] of 840 nM was found for `COc1ccc(Cn2cnc3c2C[C@@H](C(=O)O)N(C(=O)C2(c4ccccc4)CCCC2)C3)cc1C` in this work.

An IC50 [1] of 3500 nM was found for `COc1ccc(Cn2cnc3c2C[C@@H](C(=O)O)N(C(=O)C(Cc2ccccc2)c2ccccc2)C3)cc1C` (some centres not stated) in this work.

An IC50 [1] of 56 nM was found for `Cc1cc(Cn2cnc3c2C[C@@H](C(=O)O)N(C(=O)C(c2ccccc2)c2ccccc2)C3)ccc1O` in this work.

An IC50 [1] of 44 nM was found for `CNC(=O)Nc1ccc(Cn2cnc3c2C[C@@H](C(=O)O)N(C(=O)C(c2ccccc2)c2ccccc2)C3)cc1C` in this work.
